COUP-TFII inh – inhibitors of human COUP-TFII (NR2F2); inhibition, % at 8.6 µM; 370,000 compounds, 0.7% hits; HEK293T NGFI-A luciferase reporter, luminescence; P24468;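 active = inhibition above a per-plate cutoff, mean inhibition of test wells between control levels plus 3 SD, cut at about 38% in these data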;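 note: cells cotransfected with COUP-TFII expression vector driving the NGFI-A reporter; 0% = median of COUP-TF2 test wells and 100% = reporter-only cells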
NR2E3 ag-1 – human photoreceptor-specific nuclear receptor agonism. CHO-S Gal4-NCOR/VP16-NR2E3 two-hybrid, luciferase. inhibition of corepressor binding, % at 3.98 µM. 360,000 compounds, 0.35% hits. AID 602229;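 active = inhibition above the mean of all tested compounds plus 3 SD, cut at about 70% in these data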;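 note: 0% = DMSO with NR2E3 transfected cells and 100% = cells lacking NR2E3 construct; higher means lower luciferase signal from less NR2E3 corepressor binding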
NR2E3 ag-2 – NR2E3 (human) agonism; Q9Y5X4; 320,000 compounds, 0.12% hits; AID 2300; GST-NR2E3/biotin-RetCOR TR-FRET, 1536-well; inhibition of corepressor binding, % at 4.78 µM;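 active = percent inhibition above the cutoff of mean plus 3 SD of all tested compounds, set per screening campaign, cut at about 20% in these data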;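 note: 0% = DMSO wells and 100% = biotin wells as full block of FRET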
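System: GST-NR2E3 and biotin-RetCOR proteins; probe or stimulus: 7 nM biotin-RetCOR; doses: compound at 4.8 µM, single dose; schedule: Compound–protein incubation for 5 h at 4 °C; detection: time-resolved FRET; read-out: percent inhibition; controls: biotin wells as high control, 0.6% DMSO wells as low control; format: 1536-well plates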
CHT allo act – human CHT allosteric activation. Q9GZV3. CHT-expressing cells, membrane potential dye, choline EC20; active compounds read high; LV-AA mutant CHT in HEK293 cells. B-score at 10 µM. 310,000 compounds, 0.49% hits;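 active = initial fluorescence not abnormally high and integrated response B-score, plate-corrected, over 3 SD above library mean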
Target sequence (Q9GZV3 whole entry, looked up): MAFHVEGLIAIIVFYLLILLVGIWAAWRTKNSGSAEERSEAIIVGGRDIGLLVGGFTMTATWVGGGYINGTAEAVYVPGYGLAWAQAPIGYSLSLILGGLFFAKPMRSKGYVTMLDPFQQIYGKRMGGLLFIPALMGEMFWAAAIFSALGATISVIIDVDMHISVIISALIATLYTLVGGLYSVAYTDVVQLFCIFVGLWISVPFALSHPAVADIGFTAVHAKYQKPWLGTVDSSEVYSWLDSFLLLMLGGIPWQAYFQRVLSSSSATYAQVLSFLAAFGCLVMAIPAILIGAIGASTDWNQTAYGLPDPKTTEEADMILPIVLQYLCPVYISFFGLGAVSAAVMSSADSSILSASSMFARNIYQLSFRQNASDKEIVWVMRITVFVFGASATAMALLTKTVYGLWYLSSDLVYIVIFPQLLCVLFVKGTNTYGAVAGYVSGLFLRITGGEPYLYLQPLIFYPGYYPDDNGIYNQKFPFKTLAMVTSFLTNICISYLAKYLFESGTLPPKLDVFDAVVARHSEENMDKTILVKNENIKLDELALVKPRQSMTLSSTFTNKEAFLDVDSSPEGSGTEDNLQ
GalR3 antagonist – blocks the human galanin receptor 3 | O60755 | HEK293 GalR3-CNG cAMP membrane potential fluorescence; galR3 body fused to GalR1 C-terminus | inhibition, % at 3 µM | 360,000 compounds, 0.44% hits | AID 651719;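 active = inhibition above the screen-wide average plus 3 SD, cut at about 13% in these data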;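 note: forskolin and galanin both at EC90 stimulate the cells; cAMP rise reported by CNG channel membrane potential dye signal; 0% = forskolin plus galanin with DMSO and 100% = forskolin alone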
CHT block – inhibits the human high affinity choline transporter; Q9GZV3; CHT-expressing cells, membrane potential dye, choline response; active compounds read low; B-score at 10 µM; 310,000 compounds, 0.86% hits;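 active = B-score over 3 SD under the library average, and starting fluorescence ratio not unusually high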;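 note: choline stimulus applied at its EC90 after an EC20 pre-addition; B-score computed on integrated fluorescence ratio after choline addition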
Gal4-VP16 ctr – inhibits VP16 reporter, flagging COUP-TFII antagonist hits; shares compounds with COUP-TFII inh; inhibition, % at 8.5 µM; HEK293 Gal4-VP16 luciferase reporter, luminescence; 2,500 compounds, 25% hits; in the data active = inhibition above about 13%
COUP-TFII conf – COUP-TFII (NR2F2) inhibition, confirmation assay; shares compounds with COUP-TFII inh; HEK293 NGFI-A luciferase reporter, luminescence; inhibition, % at 8.5 µM; 2,500 compounds, 45% hits; AID 687008;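 active = mean inhibition over three repeats above a set limit taken from the earlier primary screen, cut at about 38% in these data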;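 note: 100% = cells given the luciferase reporter alone without the COUP-TF2 vector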
An asterisk follows results filed as active; i = inactive; · = not tested or not shown. Shown are actives, neighbours in structure and some others; about 2.3% of the full set was active somewhere.

SMILES | COUP-TFII inh | NR2E3 ag-1 | NR2E3 ag-2 | CHT allo act | GalR3 antagonist | CHT block | Gal4-VP16 ctr | COUP-TFII conf
CC(=O)OC1CC2(O)C3CCC4CC(O)CCC4(C)C3CCC2(C)C1C1=CC(=O)OC1 (configuration not stated) | 76.8* | 3.4 | · | · | 21.3* | · | 46.9* | 71.9*
COc1cc2c(cc1OC)-c1c(OC)c(OC)cc3c1[C@H](C2)[N+](C)(C)CC3 | -0.7 | 7.3 | 1.4 | i | -9.8 | i | · | ·
N#Cc1ccc2nc(-c3ccc(CN4CCC(n5nnc6ccccc65)CC4)cc3)c(-c3ccccc3)nc2c1 | 31.6 | · | · | · | -5.7 | · | · | ·
CC[C@]12CCN(CC3(O)CC3)[C@H](Cc3ccc(O)cc31)C2(C)C | 14.0 | · | · | · | 2.2 | · | · | ·
C=C1C(=O)OC2CCN3CC=C(COC(=O)C(C)(O)C4(CO4)C1C)C23 (configuration not stated) | 9.9 | 15.0 | · | · | -3.2 | · | · | ·
CC(=O)c1cn(CCCOc2ccccc2)c2ccccc12 | 45.2* | 6.0 | 6.2 | i | -3.3 | i | -6.8 | 10.2
C[C@H]1CN([C@@H](C)CO)C(=O)CCCn2cc(nn2)CO[C@@H]1CN(C)C(=O)Oc1cccc2ccccc12 | -25.6 | · | · | · | -0.4 | · | · | ·
